According to ChEMBL document CHEMBL3994650, “New 1,4-dihydro[1,8]naphthyridine derivatives as DNA gyrase inhibitors” (Bioorg Med Chem Lett, 2017):
Converted amounts (≈) assume the structure as drawn. The source made the active and inactive calls. The calls are words filed in the database; no cut-off is given here.

How the values were obtained:
[1] = tested on: Staphylococcus aureus; experiment: Antibacterial activity against Staphylococcus aureus ATCC 25923 incubated after 24 hrs by resazurin dye based broth microdilution assay; format: functional; conditions: ATCC 25923, 24 h
[2] = tested on: Escherichia coli; experiment: Antibacterial activity against Escherichia coli ATCC 35218 incubated after 24 hrs by resazurin dye based broth microdilution assay; format: functional; conditions: ATCC 35218, 24 h
[3] = tested on: Escherichia coli; experiment: Antibacterial activity against Escherichia coli ATCC 25922 incubated after 24 hrs by resazurin dye based broth microdilution assay; format: functional; conditions: ATCC 25922, 24 h
[4] = tested on: Klebsiella pneumoniae; experiment: Antibacterial activity against Klebsiella pneumoniae ATCC 700603 incubated after 24 hrs by resazurin dye based broth microdilution assay; format: functional; conditions: Klebsiella pneumoniae, 700603, 24 h
[5] = tested on: Enterococcus faecalis; experiment: Antibacterial activity against Enterococcus faecalis ATCC 29212 incubated after 24 hrs by resazurin dye based broth microdilution assay; format: functional; conditions: ATCC 29212, 24 h
[6] = tested on: Enterococcus faecalis; experiment: Antibacterial activity against Enterococcus faecalis ATCC 51299 incubated after 24 hrs by resazurin dye based broth microdilution assay; format: functional; conditions: ATCC 51299, 24 h
[7] = tested on: Listeria monocytogenes; experiment: Antibacterial activity against Listeria monocytogenes ATCC 7644 incubated after 24 hrs by resazurin dye based broth microdilution assay; format: functional; conditions: ATCC 7644, 24 h
[8] = tested on: Pseudomonas aeruginosa; experiment: Antibacterial activity against Pseudomonas aeruginosa ATCC 27853 incubated after 24 hrs by resazurin dye based broth microdilution assay; format: functional; conditions: ATCC 27853, 24 h
[9] = Selectivity index, ratio of IC50 for mouse NIH/3T3 cells to MIC90 for Klebsiella pneumoniae ATCC 700603; format: toxicity; conditions: read-out: Selectivity Index
[10] = Selectivity index, ratio of IC50 for mouse NIH/3T3 cells to MIC90 for Listeria monocytogenes ATCC 7644; format: toxicity; conditions: read-out: Selectivity Index
[11] = tested on: Staphylococcus aureus; experiment: Antibacterial activity against Staphylococcus aureus ATCC 25923 assessed as decrease in ATP level at […] ug/ml after 24 hrs by BacTiter-Glo reagent based bioluminescence assay; format: functional
[12] = tested on: Escherichia coli ATCC 25922; experiment: Inhibition of Escherichia coli DNA gyrase assessed as inhibition of enzyme-mediated supercoiling of relaxed pHOT1 DNA substrate after 30 mins by gel electrophoresis method
Method in brief: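 E. coli DNA gyrase (1 U) was incubated with relaxed pHOT1 DNA substrate (0.25 µg) for 30 min at 37 °C. Compounds were tested at 15.6, 7.8, 3.9 and 1.95 µg/L. Controls were supercoiled DNA, relaxed DNA, relaxed DNA plus gyrase, and 1% DMSO. Supercoiling was read by agarose gel electrophoresis.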

[13] = tested on: NIH3T3; experiment: Cytotoxicity against mouse NIH/3T3 cells assessed as reduction in cell proliferation after 24 hrs by MTT assay; format: cell-based; conditions: NIH3T3, 24 h
[14] = Selectivity index, ratio of IC50 for mouse NIH/3T3 cells to MIC90 for Pseudomonas aeruginosa ATCC 27853; format: toxicity; conditions: read-out: Selectivity Index
[15] = tested on: Escherichia coli ATCC 25922; experiment: Inhibition of Escherichia coli DNA gyrase assessed as inhibition of enzyme-mediated supercoiling of relaxed pHOT1 DNA substrate at […] to […] ug/ml after 30 mins by gel electrophoresis method

SMILES	MIC90 [1] [µg/mL]	MIC90 [2] [µg/mL]	MIC90 [3] [µg/mL]	MIC90 [4] [µg/mL]	MIC90 [5] [µg/mL]	MIC90 [6] [µg/mL]	MIC90 [7] [µg/mL]	MIC90 [8] [µg/mL]	inhibition [12]	inhibition [15]	selectivity ratio [9]	selectivity ratio [10]	Activity [11]	IC50 [13] [µg/mL]	selectivity ratio [14]
CCOC(=O)c1cn(-c2ccc(F)cc2F)c2nc(N3CCN(CCCN(C)C)CC3)c(F)cc2c1=O	62.5 (≈ 121 µM)	125 (≈ 242 µM)	125 (≈ 242 µM)	250 (≈ 483 µM)	125 (≈ 242 µM)	62.5 (≈ 121 µM)	125 (≈ 242 µM)	125 (≈ 242 µM)	–	–	–	–	–	–	–
CCOC(=O)c1cn(-c2ccc(F)cc2F)c2nc(Sc3nc4ccccc4s3)c(F)cc2c1=O	62.5 (≈ 122 µM)	125 (≈ 243 µM)	125 (≈ 243 µM)	125 (≈ 243 µM)	125 (≈ 243 µM)	125 (≈ 243 µM)	125 (≈ 243 µM)	125 (≈ 243 µM)	–	–	–	–	–	–	–
CCOC(=O)c1cn(-c2ccc(F)cc2F)c2nc(Sc3nc4cc([N+](=O)[O-])ccc4[nH]3)c(F)cc2c1=O	125 (≈ 231 µM)	125 (≈ 231 µM)	250 (≈ 462 µM)	125 (≈ 231 µM)	250 (≈ 462 µM)	250 (≈ 462 µM)	125 (≈ 231 µM)	125 (≈ 231 µM)	–	–	–	–	–	–	–
CCOC(=O)c1cn(-c2ccc(F)cc2F)c2nc(Sc3nc4cc(Cl)ccc4[nH]3)c(F)cc2c1=O	62.5 (≈ 118 µM)	125 (≈ 235 µM)	62.5 (≈ 118 µM)	125 (≈ 235 µM)	125 (≈ 235 µM)	125 (≈ 235 µM)	62.5 (≈ 118 µM)	125 (≈ 235 µM)	–	–	–	–	–	–	–
CCOC(=O)c1cn(-c2ccc(F)cc2F)c2nc(Sc3nc4ccccc4[nH]3)c(F)cc2c1=O	125 (≈ 252 µM)	125 (≈ 252 µM)	62.5 (≈ 126 µM)	125 (≈ 252 µM)	125 (≈ 252 µM)	62.5 (≈ 126 µM)	125 (≈ 252 µM)	125 (≈ 252 µM)	–	–	–	–	–	–	–
CCOC(=O)c1cn(-c2ccc(F)cc2F)c2nc(Sc3nc4cc(C)ccc4[nH]3)c(F)cc2c1=O	62.5 (≈ 122 µM)	250 (≈ 490 µM)	125 (≈ 245 µM)	125 (≈ 245 µM)	125 (≈ 245 µM)	250 (≈ 490 µM)	125 (≈ 245 µM)	62.5 (≈ 122 µM)	–	–	–	–	–	–	–
O=C(O)c1cn(-c2ccc(F)cc2F)c2nc(Sc3nc4ccccc4s3)c(F)cc2c1=O	15.6 (≈ 32.1 µM)	31.2 (≈ 64.4 µM)	31.2 (≈ 64.4 µM)	31.2 (≈ 64.4 µM)	31.2 (≈ 64.4 µM)	62.5 (≈ 129 µM)	31.2 (≈ 64.4 µM)	31.2 (≈ 64.4 µM)	–	–	–	–	–	–	–

The next molecules have a lower MIC90 [1] than those just listed; values first:

MIC90 [1] [µg/mL]	MIC90 [2] [µg/mL]	MIC90 [3] [µg/mL]	MIC90 [4] [µg/mL]	MIC90 [5] [µg/mL]	MIC90 [6] [µg/mL]	MIC90 [7] [µg/mL]	MIC90 [8] [µg/mL]	inhibition [12]	inhibition [15]	SMILES	selectivity ratio [9]	selectivity ratio [10]	Activity [11]	IC50 [13] [µg/mL]	selectivity ratio [14]
1.95 (≈ 3.8 µM)	3.9 (≈ 7.6 µM)	3.9 (≈ 7.6 µM)	15.6 (≈ 30.4 µM)	7.8 (≈ 15.2 µM)	15.6 (≈ 30.4 µM)	15.6 (≈ 30.4 µM)	15.6 (≈ 30.4 µM)	Dose-dependent effect	–	O=C(O)c1cn(-c2ccc(F)cc2F)c2nc(Sc3nc4cc([N+](=O)[O-])ccc4[nH]3)c(F)cc2c1=O	8	8	Active	122 (≈ 237 µM)	8
7.8 (≈ 15.5 µM)	15.6 (≈ 31 µM)	15.6 (≈ 31 µM)	31.2 (≈ 62.1 µM)	31.2 (≈ 62.1 µM)	31.2 (≈ 62.1 µM)	15.6 (≈ 31 µM)	31.2 (≈ 62.1 µM)	–	–	O=C(O)c1cn(-c2ccc(F)cc2F)c2nc(Sc3nc4cc(Cl)ccc4[nH]3)c(F)cc2c1=O	–	–	–	–	–
≤ 1.95	≤ 1.95	≤ 1.95	≤ 1.95	≤ 1.95	≤ 1.95	3.9 (≈ 11.8 µM)	≤ 1.95	–	–	O=C(O)c1cn(C2CC2)c2cc(N3CCNCC3)c(F)cc2c1=O [CIPROFLOXACIN]	–	–	Active	306 (≈ 923 µM)	–
7.8 (≈ 16.7 µM)	15.6 (≈ 33.3 µM)	15.6 (≈ 33.3 µM)	31.2 (≈ 66.7 µM)	15.6 (≈ 33.3 µM)	31.2 (≈ 66.7 µM)	31.2 (≈ 66.7 µM)	31.2 (≈ 66.7 µM)	–	–	O=C(O)c1cn(-c2ccc(F)cc2F)c2nc(Sc3nc4ccccc4[nH]3)c(F)cc2c1=O	–	–	–	–	–
≤ 1.95	≤ 1.95	≤ 1.95	3.9 (≈ 9.72 µM)	≤ 1.95	≤ 1.95	3.9 (≈ 9.72 µM)	3.9 (≈ 9.72 µM)	–	Active	COc1c(N2C[C@@H]3CCCN[C@@H]3C2)c(F)cc2c(=O)c(C(=O)O)cn(C3CC3)c12 [MOXIFLOXACIN]	–	–	–	380 (≈ 946 µM)	–
3.9 (≈ 8.08 µM)	3.9 (≈ 8.08 µM)	7.8 (≈ 16.2 µM)	31.2 (≈ 64.8 µM)	31.2 (≈ 64.8 µM)	31.2 (≈ 64.8 µM)	31.2 (≈ 64.8 µM)	15.6 (≈ 32.3 µM)	–	–	Cc1ccc2[nH]c(Sc3nc4c(cc3F)c(=O)c(C(=O)O)cn4-c3ccc(F)cc3F)nc2c1	–	–	–	–	–
≤ 1.95	≤ 1.95	≤ 1.95	≤ 1.95	≤ 1.95	≤ 1.95	≤ 1.95	≤ 1.95	–	Active	N[C@@H]1[C@H]2CN(c3nc4c(cc3F)c(=O)c(C(=O)O)cn4-c3ccc(F)cc3F)C[C@@H]12 [TROVAFLOXACIN]	–	–	Active	244 (≈ 587 µM)	–
